These results are taken from ChEMBL document CHEMBL1148001 (Bioorg Med Chem Lett, 2007).

Structures are written as SMILES. Some results are limits rather than exact numbers.

The target in one data set is Dipeptidyl peptidase 8 (Homo sapiens, UniProt Q6V1X1). Description: Inhibition of DPP8 activity.
A further data set has as its target Dipeptidyl peptidase 9 (Homo sapiens, UniProt Q86TI2). The data set can be described thus: Inhibition of DPP9 activity.
Data set [1] in a line: Oral bioavailability in rat at 2 mg/kg. Conditions: in vivo. The data set is classed as ADME, organism-based. An outline of the steps:
(§1)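 Rats received the inhibitor at 1 mg/kg iv and 2 mg/kg po. Values reported are clearance (mL/min/kg), half-life (h), oral AUC normalized to dose (μM h kg mg⁻¹) and oral bioavailability F (%).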

The nature of data set [2]: Clearance in rat at 1 mg/kg, iv or 2 mg/kg, po. The data set is classed as ADME, organism-based. The settings on record: in vivo. The procedure, abridged:
as §1

Data set [3] is described as follows: Half life in rat at 1 mg/kg, iv or 2 mg/kg, po. Type of data set: ADME, organism-based. The settings on record: in vivo. An outline of the steps: as §1

Dipeptidyl peptidase 8, sequence (Q6V1X1 whole entry): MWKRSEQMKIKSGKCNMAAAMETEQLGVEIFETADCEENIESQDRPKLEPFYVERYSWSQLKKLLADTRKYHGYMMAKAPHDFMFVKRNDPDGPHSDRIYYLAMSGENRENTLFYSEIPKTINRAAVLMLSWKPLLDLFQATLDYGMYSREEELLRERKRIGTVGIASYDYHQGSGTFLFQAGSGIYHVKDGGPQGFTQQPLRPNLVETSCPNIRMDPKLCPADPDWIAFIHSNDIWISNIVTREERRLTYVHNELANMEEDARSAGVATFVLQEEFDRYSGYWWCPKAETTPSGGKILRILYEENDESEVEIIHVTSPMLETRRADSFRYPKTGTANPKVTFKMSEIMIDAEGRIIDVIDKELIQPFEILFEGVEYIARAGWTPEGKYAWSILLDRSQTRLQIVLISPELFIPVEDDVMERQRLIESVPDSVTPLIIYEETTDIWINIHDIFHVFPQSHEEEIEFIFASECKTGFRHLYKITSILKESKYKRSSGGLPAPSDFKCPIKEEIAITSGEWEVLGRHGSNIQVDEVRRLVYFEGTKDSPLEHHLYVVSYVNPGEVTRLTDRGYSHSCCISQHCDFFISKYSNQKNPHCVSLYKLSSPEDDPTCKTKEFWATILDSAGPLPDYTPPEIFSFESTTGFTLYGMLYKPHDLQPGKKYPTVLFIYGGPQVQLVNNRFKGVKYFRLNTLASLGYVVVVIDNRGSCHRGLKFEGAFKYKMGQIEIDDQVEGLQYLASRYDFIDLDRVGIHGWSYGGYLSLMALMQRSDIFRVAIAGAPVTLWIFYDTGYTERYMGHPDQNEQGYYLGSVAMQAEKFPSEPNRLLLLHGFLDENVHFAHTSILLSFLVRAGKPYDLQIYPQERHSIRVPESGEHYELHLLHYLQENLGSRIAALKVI
Dipeptidyl peptidase 9, sequence (Q86TI2 whole entry): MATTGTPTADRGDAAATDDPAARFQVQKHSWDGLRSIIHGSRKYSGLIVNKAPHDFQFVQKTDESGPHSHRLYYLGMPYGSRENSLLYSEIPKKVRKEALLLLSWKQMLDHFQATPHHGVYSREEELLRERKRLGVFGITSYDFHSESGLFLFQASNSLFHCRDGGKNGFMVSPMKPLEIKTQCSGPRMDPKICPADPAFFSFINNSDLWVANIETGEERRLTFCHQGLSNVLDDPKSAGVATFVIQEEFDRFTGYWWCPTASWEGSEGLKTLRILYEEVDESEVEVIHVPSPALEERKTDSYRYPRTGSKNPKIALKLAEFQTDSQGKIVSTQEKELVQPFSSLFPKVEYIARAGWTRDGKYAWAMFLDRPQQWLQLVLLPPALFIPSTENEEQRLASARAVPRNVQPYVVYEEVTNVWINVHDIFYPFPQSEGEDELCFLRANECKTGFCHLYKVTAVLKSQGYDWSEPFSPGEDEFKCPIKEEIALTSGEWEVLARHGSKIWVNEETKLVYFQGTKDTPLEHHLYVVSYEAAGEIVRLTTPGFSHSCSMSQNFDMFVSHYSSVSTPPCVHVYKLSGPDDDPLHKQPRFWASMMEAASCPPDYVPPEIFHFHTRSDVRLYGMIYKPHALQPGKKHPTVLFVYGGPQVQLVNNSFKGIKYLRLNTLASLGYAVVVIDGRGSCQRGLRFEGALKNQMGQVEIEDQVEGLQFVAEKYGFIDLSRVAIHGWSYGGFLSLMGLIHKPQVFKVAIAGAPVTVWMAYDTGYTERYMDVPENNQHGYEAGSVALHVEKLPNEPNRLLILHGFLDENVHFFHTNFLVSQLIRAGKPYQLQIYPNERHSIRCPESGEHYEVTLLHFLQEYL

As to `N[C@@H](CC(=O)N1CCn2c(nnc2C(F)(F)F)C1)Cc1cccc(F)c1`, the IC50 on Dipeptidyl peptidase 8 and against Dipeptidyl peptidase 9 was over 100 µM each time.
As for `N[C@@H](CC(=O)N1CCn2c(nnc2C(F)(F)F)C1)Cc1cc(Cl)ccc1Cl`, the IC50 on Dipeptidyl peptidase 8 and at Dipeptidyl peptidase 9 was over 100 µM in each case.
In the case of `N[C@@H](CC(=O)N1CCn2c(nnc2C(F)(F)F)C1)Cc1cc(F)c(Cl)cc1F`, in data set [1], the bioavailability (as a rule, the share of a dose that reaches the circulation, judged against a reference dose that is usually intravenous) is 54%. Further, the IC50 (usually the point on the concentration scale where inhibition reaches its midpoint) against Dipeptidyl peptidase 9 is over 100 µM. In data set [2], this compound gave a clearance of 58 mL/min/kg. Besides, in data set [3], the half-life (in general, how long it takes for the measured level to halve) was 2.1 h.
For the compound `N[C@@H](CC(=O)N1CCn2c(nnc2C(F)(F)F)C1)Cc1cc(F)c(F)cc1Cl`, the bioavailability in data set [1] was 47%. Moreover, the IC50 at Dipeptidyl peptidase 8 and at Dipeptidyl peptidase 9 was over 100 µM throughout. Also, in data set [2], the clearance amounted to 78 mL/min/kg. In data set [3], this compound had a half-life of 1.7 h.
On Dipeptidyl peptidase 9, `N[C@@H](CC(=O)N1CCn2c(nnc2-c2ccc(F)cc2)C1)Cc1cc(F)ccc1F` had a half-maximal inhibitory concentration (IC50) of over 100 µM.
Still for that read-out and setting: to `N[C@@H](CC(=O)N1CCn2c(nnc2-c2ccncc2)C1)Cc1cc(F)ccc1F` belongs 84 µM.
On to `N[C@@H](CC(=O)N1CCn2c(CO)nnc2C1)Cc1cc(F)ccc1F`, for which the IC50 against Dipeptidyl peptidase 8 and at Dipeptidyl peptidase 9 was over 100 µM in each case.
`CCc1nnc2n1CCN(C(=O)C[C@H](N)Cc1cc(F)c(F)cc1F)C2` came in with a bioavailability in data set [1] of 2%. The IC50 against Dipeptidyl peptidase 9 is over 100 µM. The clearance in data set [2] is 70 mL/min/kg.
As for `CCOC(=O)c1nnc2n1CCN(C(=O)C[C@H](N)Cc1cc(F)c(F)cc1F)C2`, the half-maximal inhibitory concentration (IC50) on Dipeptidyl peptidase 8 was determined as 22 µM.
Consider `CC(C)(C)NC(=O)c1nnc2n1CCN(C(=O)C[C@H](N)Cc1cc(F)c(F)cc1F)C2`, for which, at Dipeptidyl peptidase 9, the IC50 is over 100 µM.
The compound `N[C@@H](CC(=O)N1CCn2c(nnc2C(F)(F)F)C1)Cc1ccc(Cl)cc1Cl` showed a bioavailability in data set [1] of 36%. Further, the clearance in data set [2] was found to be 98 mL/min/kg. In addition, the half-life in data set [3] is 2.6 h.
For the compound `N[C@@H](CC(=O)N1CCn2c(nnc2C(F)(F)F)C1)Cc1ccc(F)cc1`, the IC50 on Dipeptidyl peptidase 9 was over 100 µM.
Turning to `N[C@@H](CC(=O)N1CCn2c(nnc2C(F)(F)F)C1)Cc1cccc(C(F)(F)F)c1`, the IC50 at Dipeptidyl peptidase 8 and on Dipeptidyl peptidase 9 was over 100 µM each time.
Take `N[C@@H](CC(=O)N1CCn2c(nnc2C(F)(F)F)C1)Cc1cccc(Cl)c1`: the 50% inhibitory concentration (IC50) against Dipeptidyl peptidase 8 and against Dipeptidyl peptidase 9 was over 100 µM in each case.
Take `N[C@@H](CC(=O)N1CCn2c(nnc2C(F)(F)F)C1)Cc1cc(F)cc(F)c1F`: the IC50 at Dipeptidyl peptidase 8 and at Dipeptidyl peptidase 9 was over 100 µM in each case.
For the compound `N[C@@H](CC(=O)N1CCn2c(nnc2C(F)(F)F)C1)Cc1ccc(C(F)(F)F)cc1`, the IC50 on Dipeptidyl peptidase 8 and at Dipeptidyl peptidase 9 was over 100 µM throughout.
`N[C@@H](CC(=O)N1CCn2c(nnc2C(F)(F)F)C1)Cc1ccccc1Cl`: the IC50 on Dipeptidyl peptidase 8 and against Dipeptidyl peptidase 9 was over 100 µM throughout.
With `N[C@@H](CC(=O)N1CCn2c(nnc2C(F)(F)F)C1)Cc1ccc(Cl)c(Cl)c1`, the IC50 against Dipeptidyl peptidase 8 and on Dipeptidyl peptidase 9 was over 100 µM each time.
Regarding `N[C@@H](CC(=O)N1CCn2c(nnc2C(F)(F)F)C1)Cc1ccccc1F`, the IC50 against Dipeptidyl peptidase 9 was over 100 µM.
Regarding `N[C@@H](CC(=O)N1CCn2c(nnc2C(F)(F)F)C1)Cc1ccc(F)cc1F`, the IC50 against Dipeptidyl peptidase 9 was over 100 µM.
On the same count and under the same terms, the result for `N[C@@H](CC(=O)N1CCn2c(nnc2-c2ccc(F)cc2F)C1)Cc1cc(F)ccc1F` reads 58 µM.
Still for that read-out and setting: the result for `CCOC(=O)c1nnc2n1CCN(C(=O)C[C@H](N)Cc1cc(F)ccc1F)C2` reads 78 µM.
Compound `N[C@@H](CC(=O)N1CCn2c(nnc2C2CC2)C1)Cc1cc(F)c(F)cc1F` yielded a bioavailability in data set [1] of 3%. On Dipeptidyl peptidase 9, this compound gave an IC50 of over 100 µM. The compound also returned a clearance in data set [2] of 68 mL/min/kg. The half-life in data set [3] was 1.8 h.
On the same counts, the results for `N[C@@H](CC(=O)N1CCn2c(nnc2C(F)F)C1)Cc1cc(F)c(F)cc1F` are 39%, over 100 µM, 66 mL/min/kg and 1.3 h.
Take `N[C@@H](CC(=O)N1CCn2c(nnc2C(F)(F)F)C1)Cc1c(F)ccc(F)c1F`: the IC50 against Dipeptidyl peptidase 8 and against Dipeptidyl peptidase 9 was over 100 µM each time.
Consider `N[C@@H](CC(=O)N1CCn2c(nnc2C(F)(F)F)C1)Cc1c(F)cc(F)cc1F`, for which the IC50 against Dipeptidyl peptidase 8 and on Dipeptidyl peptidase 9 was over 100 µM throughout.
Turning to `N[C@@H](CC(=O)N1CCn2c(nnc2C(F)(F)F)C1)Cc1c(F)c(F)c(F)c(F)c1F`, the 50% inhibitory concentration (IC50) on Dipeptidyl peptidase 8 and on Dipeptidyl peptidase 9 was over 100 µM each time.
On to `N[C@@H](CC(=O)N1CCn2c(nnc2C(F)(F)F)C1)Cc1ccccc1C(F)(F)F`, for which the IC50 against Dipeptidyl peptidase 8 and against Dipeptidyl peptidase 9 was over 100 µM in each case.
`N[C@@H](CC(=O)N1CCn2c(nnc2C(F)(F)F)C1)Cc1cc(Cl)ccc1F` showed a bioavailability in data set [1] of 43%. The half-maximal inhibitory concentration (IC50) on Dipeptidyl peptidase 8 was over 100 µM. The compound also had a clearance in data set [2] of 99 mL/min/kg. The same compound had a half-life in data set [3] of 1.7 h.
Turning to `N[C@@H](CC(=O)N1CCn2c(nnc2C(F)(F)F)C1)Cc1cc(F)c(F)cc1F` [SITAGLIPTIN], in data set [1], the bioavailability amounted to 76%. The compound further came in with a clearance in data set [2] of 60 mL/min/kg.
